Measured values published in ChEMBL document CHEMBL4219033, “Anticancer activity profiling of parthenolide analogs generated via P450-mediated chemoenzymatic synthesis” (2018).

How the values were obtained:
Type in all cases: functional
Jurkat [1] = experiment: Cytotoxicity against human Jurkat cells assessed as cell viability at 2 uM after 24 hrs by MTT assay relative to control; details: read-out: Activity
Method in brief: (§1)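 Suspension lines grown in α-MEM plus 10% FBS and penicillin-streptomycin, 37 °C, 5% CO2. Seeded at 30,000 cells/well in phenol-red-free α-MEM and rested 15 h. Exposed to 10 µM, or 2 µM in the lower-dose repeat, at 1% DMSO final for 24 h. 5 mg/ml MTT added directly for 3 h at 37 °C. Plates spun, formazan dissolved in DMSO, OD read at 550 nm. Viability relative to vehicle.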

JeKo-1 [2] = experiment: Cytotoxicity against human JeKo1 cells assessed as cell viability at 2 uM after 24 hrs by MTT assay relative to control; details: JeKo-1, 24 h, read-out: Activity; method in brief: as §1
Jurkat [3] = experiment: Cytotoxicity against human Jurkat cells assessed as cell viability at 10 uM after 24 hrs by MTT assay relative to control; details: read-out: Activity; method in brief: as §1
JeKo-1 [4] = experiment: Cytotoxicity against human JeKo1 cells assessed as cell viability at 10 uM after 24 hrs by MTT assay relative to control; details: JeKo-1, 24 h, read-out: Activity; method in brief: as §1
HeLa [5] = experiment: Cytotoxicity against human HeLa cells assessed as cell viability at 10 uM after 24 hrs by MTT assay relative to control; details: read-out: Activity
Method in brief: (§2)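 Adherent lines in DMEM plus 10% FBS and penicillin-streptomycin, 37 °C, 5% CO2, lifted with Accutase. Seeded at 500–10,000 cells/well and rested 15 h. Compounds from 10 mM DMSO stocks dosed at 10 µM final, 1% DMSO final, n = 5, for 24 h. Medium then swapped for 1 mg/ml MTT in phenol-red-free medium for 3 h at 37 °C. Formazan dissolved in DMSO, OD read at 550 nm. Viability normalised to 1% DMSO vehicle control.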

A549 [6] = experiment: Cytotoxicity against human A549 cells assessed as cell viability at 10 uM after 24 hrs by MTT assay relative to control; details: A549, 24 h, read-out: Activity; method in brief: as §2
HCT-116 [7] = experiment: Cytotoxicity against human HCT116 cells assessed as cell viability at 10 uM after 24 hrs by MTT assay relative to control; details: HCT-116, 24 h, read-out: Activity; method in brief: as §2
SJSA-1 [8] = experiment: Cytotoxicity against human SJSA1 cells assessed as cell viability at 10 uM after 24 hrs by MTT assay relative to control; details: SJSA-1, 24 h, read-out: Activity; method in brief: as §2
SK-N-MC [9] = experiment: Cytotoxicity against human SK-N-MC cells assessed as cell viability at 10 uM after 24 hrs by MTT assay relative to control; details: read-out: Activity; method in brief: as §2
PC-3 [10] = experiment: Cytotoxicity against human PC3 cells assessed as cell viability at 10 uM after 24 hrs by MTT assay relative to control; details: PC-3, 24 h, read-out: Activity; method in brief: as §2
MDA-MB-231 [11] = experiment: Cytotoxicity against human MDA-MB-231 cells assessed as cell viability at 10 uM after 24 hrs by MTT assay relative to control; details: MDA-MB-231, 24 h, read-out: Activity; method in brief: as §2
SK-MEL-2 = experiment: Cytotoxicity against human SK-MEL-2 cells assessed as cell viability at 10 uM after 24 hrs by MTT assay relative to control; details: SK-MEL-2, 24 h, read-out: Activity; method in brief: as §2
Jurkat [12] = experiment: Cytotoxicity against human Jurkat cells assessed as cell viability after 24 hrs by MTT assay; details: read-out: LC50 (the source's name)
Method in brief: (§3)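 Suspension cells grown in α-MEM with 10% FBS and penicillin-streptomycin, seeded at 30,000 cells/well in phenol red-free medium and held 15 h before treatment. Compounds diluted from 10 mM DMSO stocks, final 1% DMSO, for 24 h. MTT (5 mg/ml stock) added directly for 3 h at 37 °C, then centrifugation, DMSO solubilization, OD 550 nm. LC50 from dose-response curves normalized to vehicle.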

JeKo-1 [13] = experiment: Cytotoxicity against human JeKo1 cells assessed as cell viability after 24 hrs by MTT assay; details: JeKo-1, 24 h, read-out: LC50 (the source's name); method in brief: as §3
HCT-116 [14] = experiment: Cytotoxicity against human HCT116 cells assessed as cell viability after 24 hrs by MTT assay; details: HCT-116, 24 h, read-out: LC50 (the source's name)
Method in brief: (§4)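 Adherent cells grown in DMEM with 10% FBS and penicillin-streptomycin, dissociated with Accutase, seeded at 500–10,000 cells/well and held 15 h before treatment. Compounds diluted from 10 mM DMSO stocks, final 1% DMSO, for 24 h at 37 °C, 5% CO2. Medium replaced with 1 mg/ml MTT for 3 h, formazan dissolved in DMSO, OD 550 nm. LC50 from dose-response curves normalized to 1% DMSO vehicle.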

MDA-MB-231 [15] = experiment: Cytotoxicity against human MDA-MB-231 cells assessed as cell viability after 24 hrs by MTT assay; details: MDA-MB-231, 24 h, read-out: LC50 (the source's name); method in brief: as §4
HeLa [16] = experiment: Cytotoxicity against human HeLa cells assessed as cell viability after 24 hrs by MTT assay; details: read-out: LC50 (the source's name); method in brief: as §4
SJSA-1 [17] = experiment: Cytotoxicity against human SJSA1 cells assessed as cell viability after 24 hrs by MTT assay; details: SJSA-1, 24 h, read-out: LC50 (the source's name); method in brief: as §4
SK-N-MC [18] = experiment: Cytotoxicity against human SK-N-MC cells assessed as cell viability after 24 hrs by MTT assay; details: read-out: LC50 (the source's name); method in brief: as §4
PC-3 [19] = experiment: Cytotoxicity against human PC3 cells assessed as cell viability after 24 hrs by MTT assay; details: PC-3, 24 h, read-out: LC50 (the source's name); method in brief: as §4
A549 [20] = experiment: Cytotoxicity against human A549 cells assessed as cell viability after 24 hrs by MTT assay; details: A549, 24 h, read-out: LC50 (the source's name); method in brief: as §4

| SMILES | viability at 2 µM (Jurkat [1]) [%] | viability at 2 µM (JeKo-1 [2]) [%] | viability at 10 µM (Jurkat [3]) [%] | viability at 10 µM (JeKo-1 [4]) [%] | viability at 10 µM (HeLa [5]) [%] | viability at 10 µM (A549 [6]) [%] | viability at 10 µM (HCT-116 [7]) [%] | viability at 10 µM (SJSA-1 [8]) [%] | viability at 10 µM (SK-N-MC [9]) [%] | viability at 10 µM (PC-3 [10]) [%] | viability at 10 µM (MDA-MB-231 [11]) [%] | viability at 10 µM (SK-MEL-2) [%] | CC50 (HCT-116 [14]) [µM] | CC50 (HeLa [16]) [µM] | CC50 (PC-3 [19]) [µM] | also measured |
| --- | --- | --- | --- | --- | --- | --- | --- | --- | --- | --- | --- | --- | --- | --- | --- | --- |
| C=C1C(=O)O[C@@H]2[C@H]3O[C@]3(C)CC/C=C(/C)[C@@H](OC(=O)Nc3cc(C(F)(F)F)cc(C(F)(F)F)c3)C[C@@H]12 | 68.9 | 76.4 | 0 | -1 | 20.2 | 54.3 | 10.8 | 68.2 | 18.5 | 38.7 | 16.7 | 57 | 7.9 | – | – | CC50 (Jurkat [12]): 2.8 µM; CC50 (JeKo-1 [13]): 3.5 µM; CC50 (MDA-MB-231 [15]): 7.2 µM |
| C=C1C(=O)O[C@@H]2[C@H]3O[C@]3(C)CC/C=C(/COC(=O)c3ccc(C(F)(F)F)cc3C(F)(F)F)CC[C@@H]12 | 89 | 80.9 | 0 | -2.2 | 11.3 | 45.1 | 15.1 | 17.8 | 18.7 | 4 | 20.7 | 62 | 8.2 | 2.9 | 6.7 | CC50 (SJSA-1 [17]): 7.7 µM; CC50 (SK-N-MC [18]): 5.6 µM |
| C=C1C(=O)O[C@@H]2[C@H]3O[C@]3(C)CC/C=C(/C)[C@@H](OC(=O)c3ccc(C(F)(F)F)cc3C(F)(F)F)C[C@@H]12 | 83.2 | 105 | 0 | 5.7 | 10.7 | 33.7 | 20.8 | 26.5 | 11.5 | 6.4 | 19.2 | 61.4 | – | 2.1 | 5.3 | CC50 (SK-N-MC [18]): 5.7 µM; CC50 (MDA-MB-231 [15]): 5.7 µM |
| C=C1C(=O)O[C@@H]2[C@H]3O[C@]3(C)CC/C=C(/COC(=O)c3coc(-c4ccc(Br)cc4)c3)CC[C@@H]12 | 89 | 100 | 0 | 7.4 | 57.6 | 74.8 | 11.8 | 47.7 | 66.1 | 65.9 | 91 | 78.8 | 11.8 | – | – | – |
| C=C1C(=O)O[C@@H]2[C@H]3O[C@]3(C)CC/C=C(/COC(=O)Nc3ccc([N+](=O)[O-])cc3)CC[C@@H]12 | 79 | 80 | 0 | -0.1 | 5.4 | 60 | 1.6 | 44.5 | 23.3 | 17.7 | 41.3 | 40.4 | 7.8 | 1.7 | 5.7 | – |
| C=C1C(=O)O[C@@H]2[C@H]3O[C@]3(C)CC/C=C(/COC(=O)c3cc(C(F)(F)F)cc(C(F)(F)F)c3)CC[C@@H]12 | 70 | 64.3 | 5.7 | 4.8 | 3.9 | 29.6 | 15.5 | 23.1 | 3.2 | 3.7 | 8 | 28.6 | 5.7 | 1.5 | 4.7 | CC50 (Jurkat [12]): 1.9 µM; CC50 (JeKo-1 [13]): 1.7 µM; CC50 (A549 [20]): 4.9 µM; CC50 (SJSA-1 [17]): 6.4 µM; CC50 (SK-N-MC [18]): 0.6 µM; CC50 (MDA-MB-231 [15]): 6.2 µM |
| C=C1C(=O)O[C@@H]2[C@H]3O[C@]3(C)CC/C=C(/C)[C@@H](OC(=O)c3cc(-c4ccc(Cl)cc4)on3)C[C@@H]12 | 95.7 | 96.9 | 0 | -2.7 | 63.5 | 98.4 | 14.2 | 92.7 | 70.7 | 71.7 | 84.7 | 85.8 | 8.3 | – | – | – |
| C=C1C(=O)O[C@@H]2[C@H]3O[C@]3(C)CC/C=C(/C)[C@@H](OC(=O)Nc3ccc(F)cc3F)C[C@@H]12 | 85.8 | 80.4 | 0 | -2.6 | 76.3 | 68.9 | 17.6 | 100 | 91.3 | 82.8 | 96.4 | 85.8 | 11.8 | – | – | – |
| C=C1C(=O)O[C@@H]2[C@H]3O[C@]3(C)CC/C=C(/COC(=O)c3cc(-c4ccc(Cl)cc4)on3)CC[C@@H]12 | 94 | 90.6 | 47.1 | 39.4 | 88.4 | 102 | 103 | 100 | 64.5 | 95.2 | 100 | 98.6 | – | – | – | – |
| C=C1C(=O)O[C@@H]2[C@H]3O[C@]3(C)CC/C=C(/COC(=O)Nc3ccc(F)cc3F)CC[C@@H]12 | 86.2 | 78.3 | 0 | -2.1 | 89.7 | 70.6 | 33.2 | 100 | 95.6 | 89.8 | 88.5 | 84.5 | – | – | – | CC50 (JeKo-1 [13]): 6.7 µM |
| C=C1C(=O)O[C@@H]2[C@H]3O[C@]3(C)CC/C=C(/COC(=O)Nc3cccc4ccccc34)CC[C@@H]12 | 96 | 102 | 89 | 16.8 | 75 | 84.5 | 100 | 98.3 | 104 | 81.9 | 100 | 73.6 | – | – | – | – |
| C=C1C(=O)O[C@@H]2[C@H]3O[C@]3(C)CC/C=C(/COc3coc(-c4ccc(Br)cc4)c3)CC[C@@H]12 | 87.6 | 98.8 | 0 | -2 | 59.2 | 95.2 | 26.4 | 93.7 | 90.9 | 97.1 | 87.1 | 103 | – | – | – | – |
